Source: ChEMBL document CHEMBL2434966, “Novel N-4-piperazinyl-ciprofloxacin-chalcone hybrids: synthesis, physicochemical properties, anticancer and topoisomerase I and II inhibitory activity” (Eur J Med Chem, 2013)
≈ marks a conversion by molar mass, not a printed value.

What was measured:
[1] = Aqueous solubility of the compound at pH 7.8 by UV spectroscopic analysis; type: physicochemical; conditions: aqueous solution
In short: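 Excess solid (10 mg) shaken in buffer at pH 6.9 or 7.8, 37 °C. The filtrate was diluted into the linear calibration range and dissolved drug measured by UV absorbance at λmax 272 nm. Values are the average of at least three agreeing independent measurements.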

MDA-MB-231 = test: Growth inhibition of human MDA-MB-231 cells after 48 hrs by sulforhodamine B assay; type: functional; conditions: MDA-MB-231, 48 h
In short: (§1)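 NCI 60-panel five-dose test at 10-fold dilutions, 10^-4 to 10^-8 M, with 48 h continuous exposure and SRB protein read-out. Percent growth derived from time-zero, untreated-control and treated absorbances. GI50 is the concentration where [(Ti-Tz)/(C-Tz)]×100 = 50. TGI is taken at Ti = Tz. LC50 is taken at [(Ti-Tz)/Tz]×100 = -50.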

[2] = Growth inhibition of human Hs 578T cells after 48 hrs by sulforhodamine B assay; type: functional; conditions: for CC50: read-out: LC50 (the source's name); in short: as §1
MCF7 = test: Growth inhibition of human MCF7 cells after 48 hrs by sulforhodamine B assay; type: functional; conditions: MCF7, 48 h; in short: as §1
A498 = test: Growth inhibition of human A498 cells after 48 hrs by sulforhodamine B assay; type: functional; conditions: A498, 48 h; in short: as §1
UACC-62 = test: Growth inhibition of human UACC62 cells after 48 hrs by sulforhodamine B assay; type: functional; conditions: UACC-62, 48 h
In short: (§2)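 NCI 60-cell panel, five concentrations (10-fold dilutions, 0.01–100 µM), 48 h continuous exposure; SRB protein stain read spectrophotometrically. Percent growth from time-zero, untreated-control and treated absorbances. GI50 is the concentration giving 50% lower net protein increase than control. Values beyond the tested range are reported as more or less than the highest or lowest concentration.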

UACC-257 = test: Growth inhibition of human UACC257 cells after 48 hrs by sulforhodamine B assay; type: functional; conditions: UACC-257, 48 h; for CC50: read-out: LC50 (the source's name); in short: as §2
SK-MEL-2 [3] = test: Growth inhibition of human SK-MEL-2 cells after 48 hrs by sulforhodamine B assay; type: functional; conditions: SK-MEL-2, 48 h; for CC50: read-out: LC50 (the source's name)
In short: (§3)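 NCI five-dose screen on the full 60-cell-line panel. Cells were given 10-fold dilutions from 10^-4 to 10^-8 M with continuous 48 h exposure, and growth was read by SRB staining. Percent growth was taken from time-zero, control and treated absorbances. GI50, TGI and LC50 were then derived, the GI50 being the concentration that gives a 50% lower net protein increase than control.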

SF-295 [4] = test: Growth inhibition of human SF295 cells after 48 hrs by sulforhodamine B assay; type: functional; conditions: SF-295, 48 h; in short: as §3
COLO 205 = test: Growth inhibition of human COLO205 cells after 48 hrs by sulforhodamine B assay; type: functional; conditions: COLO 205, 48 h; in short: as §1
RPMI-8226 [5] = test: Growth inhibition of human RPMI8226 cells after 48 hrs by sulforhodamine B assay; type: functional; conditions: RPMI-8226, 48 h; for CC50: read-out: LC50 (the source's name); in short: as §3
T47D = test: Growth inhibition of human T47D cells assessed as cell growth at 10^-5 M after 48 hrs by sulforhodamine B assay; type: functional; conditions: read-out: Activity
In short: (§4)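 NCI primary one-dose screen: single concentration of 10^-5 M added to culture, 48 h incubation, SRB protein-dye endpoint. Percent growth of treated cells measured spectrophotometrically against untreated controls.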

RXF 393 = test: Growth inhibition of human RXF393 cells assessed as cell growth at 10^-5 M after 48 hrs by sulforhodamine B assay; type: functional; conditions: RXF 393, 48 h, read-out: Activity
In short: (§5)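 NCI 60-cell-line primary one-dose screen. Cells were exposed to a single 10^-5 M concentration for 48 h. The end point was sulforhodamine B protein staining, read spectrophotometrically. Results are reported as percent growth of treated cells relative to untreated control cells.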

ACHN = test: Growth inhibition of human ACHN cells assessed as cell growth at 10^-5 M after 48 hrs by sulforhodamine B assay; type: functional; conditions: read-out: Activity
In short: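 NCI 60-cell-line primary screen. Single concentration of 10^-5 M, 48 h incubation. End point by sulforhodamine B protein staining read spectrophotometrically. Reported as percent growth of treated cells relative to untreated control cells.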

OVCAR-8 = test: Growth inhibition of human OVCAR8 cells assessed as cell growth at 10^-5 M after 48 hrs by sulforhodamine B assay; type: functional; conditions: OVCAR-8, 48 h, read-out: Activity; in short: as §5
OVCAR-4 = test: Growth inhibition of human OVCAR4 cells assessed as cell growth at 10^-5 M after 48 hrs by sulforhodamine B assay; type: functional; conditions: OVCAR-4, 48 h, read-out: Activity; in short: as §5
SK-MEL-5 = test: Growth inhibition of human SK-MEL-5 cells assessed as cell growth at 10^-5 M after 48 hrs by sulforhodamine B assay; type: functional; conditions: SK-MEL-5, 48 h, read-out: Activity; in short: as §5
SK-MEL-2 [6] = test: Growth inhibition of human SK-MEL-2 cells assessed as cell growth at 10^-5 M after 48 hrs by sulforhodamine B assay; type: functional; conditions: SK-MEL-2, 48 h, read-out: Activity; in short: as §5
MDA-MB-435 = test: Growth inhibition of human MDA-MB-435 cells assessed as cell growth at 10^-5 M after 48 hrs by sulforhodamine B assay; type: functional; conditions: MDA-MB-435, 48 h, read-out: Activity; in short: as §5
SNB-75 = test: Growth inhibition of human SNB75 cells assessed as cell growth at 10^-5 M after 48 hrs by sulforhodamine B assay; type: functional; conditions: SNB-75, 48 h, read-out: Activity; in short: as §4
SF-539 = test: Growth inhibition of human SF539 cells assessed as cell growth at 10^-5 M after 48 hrs by sulforhodamine B assay; type: functional; conditions: SF-539, 48 h, read-out: Activity; in short: as §5
SF-295 [7] = test: Growth inhibition of human SF295 cells assessed as cell growth at 10^-5 M after 48 hrs by sulforhodamine B assay; type: functional; conditions: SF-295, 48 h, read-out: Activity; in short: as §5
NCI-H460 = test: Growth inhibition of human NCI-H460 cells assessed as cell growth at 10^-5 M after 48 hrs by sulforhodamine B assay; type: functional; conditions: NCI-H460, 48 h, read-out: Activity; in short: as §5
NCI-H23 = test: Growth inhibition of human NCI-H23 cells assessed as cell growth at 10^-5 M after 48 hrs by sulforhodamine B assay; type: functional; conditions: NCI-H23, 48 h, read-out: Activity; in short: as §5
RPMI-8226 [8] = test: Growth inhibition of human RPMI8226 cells assessed as cell growth at 10^-5 M after 48 hrs by sulforhodamine B assay; type: functional; conditions: RPMI-8226, 48 h, read-out: Activity; in short: as §5

SMILES: COc1cc(/C=C/C(=O)c2ccc(NC(=O)CN3CCN(c4cc5c(cc4F)c(=O)c(C(=O)O)cn5C4CC4)CC3)cc2)cc(OC)c1OC
- solubility [1]: 2.01 µg/mL (≈ 2.94 µM)
- GI50 (MDA-MB-231): 0.51 µM
- LC50 (50% lethal concentration) (MDA-MB-231): > 100 µM
- GI50 [2]: 53.8 µM
- TGI [2]: > 100 µM
- CC50 [2]: > 100 µM
- GI50 (MCF7): 0.47 µM
- LC50 (50% net cell kill) (MCF7): > 100 µM
- TGI (MCF7): > 100 µM
- GI50 (A498): 0.36 µM
- LC50 (concentration killing 50% of starting cells) (A498): 5.47 µM
- TGI (A498): 1.8 µM
- GI50 (UACC-62): 0.8 µM
- LC50 (UACC-62): 27.9 µM
- TGI (UACC-62): 3.63 µM
- GI50 (UACC-257): 1.42 µM
- TGI (UACC-257): 65.4 µM
- CC50 (UACC-257): > 100 µM
- GI50 (SK-MEL-2 [3]): 1.98 µM
- TGI (SK-MEL-2 [3]): 5.38 µM
- CC50 (SK-MEL-2 [3]): 43.7 µM
- GI50 (SF-295 [4]): 0.53 µM
- LC50 (concentration giving 50% net cell kill) (SF-295 [4]): 53.1 µM
- TGI (SF-295 [4]): 3.13 µM
- GI50 (COLO 205): 1.62 µM
- LC50 (lethal concentration, 50% net cell kill) (COLO 205): > 100 µM
- TGI (COLO 205): 15.4 µM
- GI50 (RPMI-8226 [5]): 0.29 µM
- TGI (RPMI-8226 [5]): 0.77 µM
- CC50 (RPMI-8226 [5]): > 100 µM
- growth at 10 µM (T47D): 17.6%
- growth at 10 µM (RXF 393): -87.6%
- growth at 10 µM (ACHN): 10.8%
- growth at 10 µM (OVCAR-8): 4.74%
- growth at 10 µM (OVCAR-4): 16.4%
- growth at 10 µM (SK-MEL-5): -42.9%
- growth at 10 µM (SK-MEL-2 [6]): 30%
- growth at 10 µM (MDA-MB-435): -1.52%
- growth at 10 µM (SNB-75): 76.6%
- growth at 10 µM (SF-539): -15.8%
- growth at 10 µM (SF-295 [7]): -27.2%
- growth at 10 µM (NCI-H460): -20%
- growth at 10 µM (NCI-H23): -35.6%
- growth at 10 µM (RPMI-8226 [8]): -18.8%

SMILES: O=C(CN1CCN(c2cc3c(cc2F)c(=O)c(C(=O)O)cn3C2CC2)CC1)Nc1ccc(C(=O)/C=C/c2ccccc2)cc1
- solubility [1]: 2.53 µg/mL (≈ 4.25 µM)
- GI50 (MDA-MB-231): 1.84 µM
- LC50 (50% lethal concentration) (MDA-MB-231): > 100 µM
- TGI (MDA-MB-231): 5.13 µM
- GI50 [2]: 4.99 µM
- TGI [2]: > 100 µM
- CC50 [2]: > 100 µM
- GI50 (MCF7): 3.52 µM
- LC50 (50% net cell kill) (MCF7): > 100 µM
- TGI (MCF7): > 100 µM
- GI50 (A498): 1.28 µM
- LC50 (concentration killing 50% of starting cells) (A498): > 100 µM
- TGI (A498): 7.37 µM
- GI50 (UACC-62): 3.71 µM
- LC50 (UACC-62): > 100 µM
- TGI (UACC-62): > 100 µM
- GI50 (UACC-257): 3.9 µM
- TGI (UACC-257): 90.8 µM
- CC50 (UACC-257): > 100 µM
- GI50 (SK-MEL-2 [3]): 2.94 µM
- TGI (SK-MEL-2 [3]): 11.3 µM
- CC50 (SK-MEL-2 [3]): > 100 µM
- GI50 (SF-295 [4]): 2.11 µM
- LC50 (concentration giving 50% net cell kill) (SF-295 [4]): > 100 µM
- TGI (SF-295 [4]): 6.25 µM
- GI50 (COLO 205): 36.3 µM
- LC50 (lethal concentration, 50% net cell kill) (COLO 205): > 100 µM
- TGI (COLO 205): > 100 µM
- GI50 (RPMI-8226 [5]): 2.52 µM
- TGI (RPMI-8226 [5]): 6.73 µM
- CC50 (RPMI-8226 [5]): > 100 µM
- growth at 10 µM (T47D): 85.1%
- growth at 10 µM (RXF 393): 41.7%
- growth at 10 µM (ACHN): 40%
- growth at 10 µM (OVCAR-8): 6.3%
- growth at 10 µM (OVCAR-4): 86.4%
- growth at 10 µM (SK-MEL-5): 13.6%
- growth at 10 µM (SK-MEL-2 [6]): 53.7%
- growth at 10 µM (MDA-MB-435): 19.2%
- growth at 10 µM (SNB-75): 61.8%
- growth at 10 µM (SF-539): 26.2%
- growth at 10 µM (SF-295 [7]): 15.2%
- growth at 10 µM (NCI-H460): 7.12%
- growth at 10 µM (NCI-H23): 24%
- growth at 10 µM (RPMI-8226 [8]): 2.45%
